Assay results: ChEMBL document CHEMBL4665798, “Novel Human Urate Transporter 1 Inhibitors as Hypouricemic Drug Candidates with Favorable Druggability” (J Med Chem, 2020)
Blank lines part the entries; values can stand above or below the compound they belong to.

How the values were obtained:
Mus musculus [1] = experiment: Potency index, ratio of lesinurad to test compound for hypouricemic activity in Kunming mouse model of xanthine/potassium oxonate-induced acute hyperuricemia assessed as decrease in serum uric acid level at 2 mg/kg administered 3 hrs prior to xanthine/potassium oxonate and measured after 6 hrs; format: functional
Mus musculus [2] = experiment: Hypouricemic activity in Kunming mouse model of xanthine/potassium oxonate-induced acute hyperuricemia assessed as decrease in serum uric acid level at 2 mg/kg administered 3 hrs prior to xanthine/potassium oxonate and measured after 6 hrs relative to control; format: functional; set-up: scale not given: the % may be the effect or the level left; conditions: time 9 hrs
Procedure, shortened: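 Male Kunming mice, hyperuricemia induced by intragastric xanthine plus subcutaneous potassium oxonate (0.2 mL each). […] Groups: normal vehicle, untreated model, active control, test. Serum uric acid measured. Decrease ratio = (model SUA − compound SUA)/(model SUA − vehicle SUA).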

Rattus norvegicus = organism: Rattus norvegicus; experiment: Hypouricemic activity in rat model of xanthine/potassium oxonate-induced acute hyperuricemia assessed as decrease in serum uric acid level relative to control; format: functional; set-up: scale not given: the % may be the effect or the level left
[3] = Sub-acute toxicity in Kunming mouse assessed as death at 50 mg/kg, po administered once every second day for 14 days; format: organism-based; conditions: in vivo, 336 h, time 14 day
[4] = AUC (0 to infinity) in Sprague-Dawley rat at 20 mg/kg, po by LC-MS analysis; format: ADME, organism-based; set-up: route oral, time infinity, dose 20 mg/kg; conditions: in vivo
[5] = AUC (0 to t) in Sprague-Dawley rat at 20 mg/kg, po by LC-MS analysis; format: ADME, organism-based; set-up: dose 20 mg/kg; conditions: in vivo
[6] = Sub-acute toxicity in Kunming mouse assessed as clonic convulsion at 50 mg/kg, po administered once every second day for 14 days; format: organism-based; conditions: in vivo, 336 h, time 14 day
[7] = Cmax in Sprague-Dawley rat at 20 mg/kg, po by LC-MS analysis; format: ADME, organism-based; set-up: route oral, dose 20 mg/kg; conditions: in vivo
[8] = Sub-acute toxicity in Kunming mouse assessed as hydropic degeneration of hepatocytes at 50 mg/kg, po administered as single dose every other day for 14 days by H and E staining based assay; format: organism-based; conditions: in vivo, 336 h, time 14 day
[9] = Sub-acute toxicity in Kunming mouse assessed as appearance of ruffled fur at 50 mg/kg, po administered once every second day for 14 days; format: organism-based; conditions: in vivo, 336 h, time 14 day
[10] = Acute toxicity in male Kunming mouse assessed as change in body weight at 500 mg/kg, ig measured for 1 week; format: organism-based; conditions: in vivo, po, 168 h, time 1 weeks
[11] = Acute toxicity in Kunming mouse assessed as induction of abnormal behaviors by measuring lethargy at 500 mg/kg, ig; format: organism-based; conditions: in vivo, po
[12] = Clearance in Sprague-Dawley rat at 1 mg/kg, iv by LC-MS analysis; format: ADME, organism-based; conditions: in vivo
[13] = MRT (0 to infinity) in Sprague-Dawley rat at 20 mg/kg, po by LC-MS analysis; format: ADME, organism-based; conditions: in vivo
[14] = Sub-acute toxicity in Kunming mouse assessed as lethargy at 50 mg/kg, po administered once every second day for 14 days; format: organism-based; conditions: in vivo, 336 h, time 14 day
[15] = Acute toxicity in Kunming mouse assessed as induction of abnormal behaviors by measuring clonic convulsion at 500 mg/kg, ig; format: organism-based; conditions: in vivo, po
[16] = AUC (0 to infinity) in Sprague-Dawley rat at 1 mg/kg, iv by LC-MS analysis; format: ADME, organism-based; set-up: time infinity, route intravenous, dose 1 mg/kg; conditions: in vivo
[17] = Sub-acute toxicity in Kunming mouse assessed as ballooning degeneration of liver at 50 mg/kg, po administered as single dose every other day for 14 days by H and E staining based assay; format: organism-based; conditions: in vivo, 336 h, time 14 day
[18] = Sub-acute toxicity in Kunming mouse assessed as anorexia at 50 mg/kg, po administered once every second day for 14 days; format: organism-based; conditions: in vivo, 336 h, time 14 day
[19] = Acute toxicity in Kunming mouse assessed as induction of abnormal behaviors by measuring anorexia at 500 mg/kg, ig; format: organism-based; conditions: in vivo, po
[20] = biological target: T1, Solute carrier family 22 member 12 (Homo sapiens, UniProt Q96S37); experiment: Inhibition of human URAT1 expressed in HEK293T cells assessed as reduction in [14C]uric acid uptake preincubated for 15 mins followed by [14C]uric acid addition by liquid scintillation counting method; format: cell-based
T1 sequence (Q96S37 whole entry): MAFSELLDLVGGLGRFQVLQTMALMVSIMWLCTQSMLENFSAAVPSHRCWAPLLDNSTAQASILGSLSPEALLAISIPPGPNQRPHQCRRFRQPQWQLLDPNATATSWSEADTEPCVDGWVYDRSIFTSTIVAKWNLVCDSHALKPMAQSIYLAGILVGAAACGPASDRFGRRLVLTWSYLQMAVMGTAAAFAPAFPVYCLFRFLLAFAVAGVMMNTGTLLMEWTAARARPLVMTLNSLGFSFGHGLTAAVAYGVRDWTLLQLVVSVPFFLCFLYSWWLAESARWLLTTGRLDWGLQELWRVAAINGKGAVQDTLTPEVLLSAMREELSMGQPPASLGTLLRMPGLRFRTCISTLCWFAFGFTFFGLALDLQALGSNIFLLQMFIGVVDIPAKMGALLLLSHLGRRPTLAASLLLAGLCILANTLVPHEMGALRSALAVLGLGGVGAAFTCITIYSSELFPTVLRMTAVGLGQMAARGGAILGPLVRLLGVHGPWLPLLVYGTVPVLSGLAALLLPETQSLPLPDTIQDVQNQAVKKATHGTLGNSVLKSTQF

[21] = AUC (0 to t) in Sprague-Dawley rat at 1 mg/kg, iv by LC-MS analysis; format: ADME, organism-based; set-up: dose 1 mg/kg; conditions: in vivo
[22] = Sub-acute toxicity in Kunming mouse assessed as hepatocellular condensation of liver at 50 mg/kg, po administered as single dose every other day for 14 days by H and E staining based assay; format: organism-based; conditions: in vivo, 336 h, time 14 day
[23] = Half-life in Sprague-Dawley rat at 1 mg/kg, iv by LC-MS analysis; format: ADME, organism-based; conditions: in vivo
[24] = Acute toxicity in female Kunming mouse assessed as change in body weight at 500 mg/kg, ig measured for 1 week; format: organism-based; conditions: in vivo, po, 168 h, time 1 weeks
[25] = Half-life in Sprague-Dawley rat at 20 mg/kg, po by LC-MS analysis; format: ADME, organism-based; conditions: in vivo
[26] = Tmax in Sprague-Dawley rat at 20 mg/kg, po by LC-MS analysis; format: ADME, organism-based; conditions: in vivo
[27] = Acute toxicity in Kunming mouse assessed as death at 500 mg/kg, ig measured for 1 week; format: organism-based; conditions: in vivo, po, 168 h, time 1 weeks
[28] = Oral bioavailability in Sprague-Dawley rat at 20 mg/kg by LC-MS analysis; format: ADME, organism-based; conditions: in vivo
[29] = MRT (0 to infinity) in Sprague-Dawley rat at 1 mg/kg, iv by LC-MS analysis; format: ADME, organism-based; conditions: in vivo
[30] = Sub-acute toxicity in male Kunming mouse assessed as increase in body weight at 50 mg/kg, po administered once every second day for 14 days; format: organism-based; conditions: in vivo, 336 h, time 14 day
[31] = Sub-acute toxicity in female Kunming mouse assessed as increase in body weight at 50 mg/kg, po administered once every second day for 14 days; format: organism-based; conditions: in vivo, 336 h, time 14 day
[32] = Sub-acute toxicity in Kunming mouse assessed as congestion in hepatic central vein at 50 mg/kg, po administered as single dose every other day for 14 days by H and E staining based assay; format: organism-based; conditions: in vivo, 336 h, time 14 day
[33] = biological target: T2, Solute carrier family 2, facilitated glucose transporter member 9 (Homo sapiens, UniProt Q9NRM0); experiment: Inhibition of GLUT9 (unknown origin)
T2 sequence (Q9NRM0 whole entry): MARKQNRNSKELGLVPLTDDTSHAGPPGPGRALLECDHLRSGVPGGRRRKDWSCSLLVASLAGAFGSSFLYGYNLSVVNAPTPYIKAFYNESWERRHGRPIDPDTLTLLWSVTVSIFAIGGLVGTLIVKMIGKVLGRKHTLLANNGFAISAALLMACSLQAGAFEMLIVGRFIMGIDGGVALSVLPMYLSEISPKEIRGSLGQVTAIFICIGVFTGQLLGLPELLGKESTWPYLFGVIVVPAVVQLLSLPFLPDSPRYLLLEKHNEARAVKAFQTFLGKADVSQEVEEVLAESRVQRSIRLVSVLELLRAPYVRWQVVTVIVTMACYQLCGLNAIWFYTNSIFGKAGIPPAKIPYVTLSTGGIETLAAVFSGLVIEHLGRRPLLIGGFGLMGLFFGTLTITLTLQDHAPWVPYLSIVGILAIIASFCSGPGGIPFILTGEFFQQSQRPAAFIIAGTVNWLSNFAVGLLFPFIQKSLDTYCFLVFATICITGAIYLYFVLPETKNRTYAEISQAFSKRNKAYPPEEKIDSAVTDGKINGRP

SMILES: CC(Sc1nc2ncccc2n1-c1ccc(C#N)c2ccccc12)C(=O)O (configuration not stated)
Ratio (Mus musculus [1]): 2.8
Activity (Mus musculus [2]): 95.01%

SMILES: CC(Sc1nc2cnccc2n1-c1ccc(C2CC2)c2ccccc12)C(=O)O (racemic)
Activity (Rattus norvegicus): 81.42%
Activity [3]: Non-Toxic
AUC(0-inf) [4]: 65100 ng·h/mL
AUC(0-t) [5]: 58200 ng·h/mL
Activity [6]: Non-Toxic
Cmax [7]: 21600 ng/mL
Activity [8]: Non-Toxic
Activity [9]: Non-Toxic
Activity [10]: Non-Toxic
Activity [11]: Non-Toxic
clearance [12]: 5.3 mL/min/kg
MRT inf [13]: 4.6 h
Activity [14]: Non-Toxic
Activity [15]: Non-Toxic
AUC(0-inf) [16]: 3320 ng·h/mL
Activity [17]: Non-Toxic
Activity [18]: Non-Toxic
Activity [19]: Non-Toxic
IC50 [20]: 6.14 µM
AUC(0-t) [21]: 3110 ng·h/mL
Activity [22]: Non-Toxic
half-life [23]: 138 min
Activity [24]: Non-Toxic
half-life [25]: 186 min
Tmax [26]: 30 min
Activity [27]: Non-Toxic
bioavailability [28]: 93.6%
MRT inf [29]: 2.86 h
Activity [30]: Non-Toxic
Activity [31]: Non-Toxic
Activity (Mus musculus [2]): 89.62%
Activity [32]: Non-Toxic

IC50 [33]: 32.2 µM
IC50 [20]: 7.29 µM
SMILES: O=C(CSc1nnc(Br)n1-c1ccc(C2CC2)c2ccccc12)NS(=O)(=O)c1ccc(F)cc1F
Activity (Mus musculus [2]): 93.78%
